Laboratory results published in PubChem BioAssay AID2152 (The Scripps Research Institute Molecular Screening Center, 2009).
The campaign covered roughly 2,300 compounds. About 25 (1%) were called active. Shown is part of a subset that was picked to be rich in actives. Values without a mark were called inactive.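 How the source made its calls: active means mean inhibition over three replicate wells above the hit threshold derived in the earlier primary screen (cut at about 45% in these data); inactive means the rest.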

Tested on: Hepatitis C virus core protein (core106 dimerization)
Experiment: blockers of core106 self-association – biochemical, TR-FRET, triplicate, confirmation (AID 2152);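 further: 0% = DMSO wells and 100% = unlabelled core106 competitor control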
Settings: TR-FRET GST-/Flag-core106 dimerization, HTRF; at 5 µM; stronger effect = higher value
How it was run: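 Test system – GST- and Flag-tagged HCV core106 peptides, dimerization via antibody TR-FRET · Amount – 17 nM Flag- plus 13.5 nM GST-core106 · Schedule – 4 h incubation, 22.5 °C · Compound dosing – one 5 µM dose, 0.5% DMSO · Detection – TR-FRET, 340 nm excitation, 671/617 nm emission · Reagent – Eu(K)-anti-GST plus XL665-anti-FLAG antibodies · Read-out basis – percent inhibition from emission ratio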

SMILES | inhibition
COC(=O)[C@@H]1[C@@H](C(=O)OC)C2(c3ccccc3-c3ccccc32)N(c2ccc(Cl)cc2)N1C#N | 8.69%
CN1C(=O)/C(=C/c2cccn2-c2ccc3ccccc3c2)C(=O)NC1=S | 9.68%
Cn1cccc1/C=C1/C(=O)NC(=S)N(Cc2ccc(F)cc2)C1=O | 64.5% (active)
Cc1ccc(N2C(=O)/C(=C/c3ccc(CN(CCC#N)S(C)(=O)=O)o3)C(=O)NC2=S)cc1C | -8.42%
COc1ccccc1C(=O)Nc1ccc2c(c1)CC1(C(=O)N(C)C(=O)N(C)C1=O)C1CCCN21 (stereo not given) | 7.78%
Cc1ccccc1-n1c(CNc2ccccc2)nc2ccccc2c1=O | -1.12%
CCOc1cccc(N2C(=O)/C(=C/c3ccco3)C(=O)NC2=S)c1 | 10.6%
O=C1NC(=O)N(Cc2ccc(F)cc2)C(=O)/C1=C\c1ccc(N2CCCC2)cc1 | 4.49%
Cc1ccccc1N1C(=O)/C(=C/c2ccco2)C(=O)NC1=S | 66.3% (active)
CCN1C(=O)/C(=C/c2ccc3c(c2)CCN3CCCCl)C(=O)NC1=S | 15.4%
